Assay results reported in ChEMBL document CHEMBL3526050, “Elucidation of the metabolic pathways and the resulting multiple metabolites of almorexant, a dual orexin receptor antagonist, in humans” (Drug Metab Dispos, 2013).

Legend:
[1] = Drug level in feces of healthy human treated with [14C]almorexant at 200 mg, po dosed as single dose; format: ADME, organism-based; conditions: in vivo
Outline: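 Feces pooled by weight across 6 subjects (0–48 to 192–332 h) and extracted three times with acetonitrile, then dried and reconstituted. Analyzed by radio-LC-MS/MS with a methanol/acetonitrile gradient and scintillation-counted fractions. Procedural recovery was 73.0%. Reported as percent of administered radioactive dose.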

Homo sapiens [2] = experiment: Toxicity in healthy human assessed as effect on ECG variables parameters at 200 mg, po dosed as single dose; format: organism-based; conditions: in vivo
Homo sapiens [3] = experiment: Toxicity in healthy human at 200 mg, po dosed as single dose; format: organism-based; conditions: in vivo
Plasma [4] = experiment: Cmax in healthy human plasma assessed as radioactivity at 200 mg, po dosed as single dose; format: ADME, organism-based; design: dose 200 mg, route oral; conditions: in vivo
Outline: (§1)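 Six fasted healthy male subjects given one oral capsule of 200 mg almorexant with about 84 µCi 14C. EDTA blood taken pre-dose to 240 h. Whole blood (solubilized, peroxide-treated) and plasma counted in triplicate by liquid scintillation. Noncompartmental PK: Cmax/Tmax read directly, linear trapezoidal AUC extrapolated via λz, t1/2 = ln2/λz. Geometric mean (95% CI), Tmax median (range).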

Homo sapiens [5] = experiment: Toxicity in healthy human assessed as effect on clinical laboratory parameters at 200 mg, po dosed as single dose; format: organism-based; conditions: in vivo
Homo sapiens [6] = experiment: AUC (0 to t) in healthy human assessed as total radioactivity at 200 mg, po dosed as single dose; conditions: in vivo
Blood [7] = experiment: Half life in healthy human whole blood assessed as radioactivity at 200 mg, po dosed as single dose; format: ADME, organism-based; conditions: in vivo; outline: as §1
[8] = Cmax in healthy human at 200 mg, po dosed as single dose; format: ADME, organism-based; design: dose 200 mg, route oral; conditions: in vivo
Outline: (§2)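 Plasma parent and metabolites M3, M5, M6, M8 after one 200 mg oral 14C dose in 6 fasted male subjects, sampled 0.17–240 h. Validated LC-MS/MS with penta-deuterated internal standards and positive ESI. Low range 0.4/1.0–100 ng/mL using supported liquid extraction, high range 50–1000 ng/mL using protein precipitation. Noncompartmental analysis, geometric means (95% CI), Tmax median (range).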

Plasma [9] = experiment: Drug level in plasma of healthy human treated with [14C]almorexant at 200 mg, po dosed as single dose; format: ADME, organism-based; conditions: in vivo
Outline: (§3)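 Plasma from 6 subjects given one 200 mg oral 14C dose, pooled over at least 2 time points and acetonitrile-precipitated. Radio-LC-MS/MS used a C18 column with ammonium formate pH 4.0/acetonitrile gradient and 0.15-min fractions scintillation-counted. Peak radioactivity converted to ng-equivalents/mL to give AUC0-t. Co-eluting metabolites grouped and expressed relative to parent AUC and to total radioactivity.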

Homo sapiens [10] = experiment: Tlast in healthy human at 200 mg, po dosed as single dose; format: ADME, organism-based; conditions: in vivo; outline: as §3
Homo sapiens [11] = experiment: Drug level in healthy human at 200 mg, po dosed as single dose relative to total radioactivity; format: ADME, organism-based; conditions: in vivo; outline: as §3
Homo sapiens [12] = experiment: AUC (0 to t) in healthy human at 200 mg, po dosed as single dose; format: ADME, organism-based, Plasma; conditions: in vivo; outline: as §3
[13] = Drug excretion in healthy human feces assessed as total radioactivity at 200 mg, po dosed as single dose; format: ADME, organism-based; conditions: in vivo
Outline: (§4)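 Urine collected in 8-h then 24-h intervals, and all feces for 10 days (longer if recovery <90%) after one 200 mg oral 14C dose in 6 fasted males. Urine counted directly by liquid scintillation. Feces homogenized in water, and about 300 mg aliquots combusted before counting, done in triplicate. Stearic acid 14C quality controls were included.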

Homo sapiens [14] = experiment: Tmax in healthy human assessed as total radioactivity at 200 mg, po dosed as single dose; format: ADME, organism-based; conditions: in vivo; outline: as §1
Homo sapiens [15] = experiment: Tlast in healthy human assessed as total radioactivity at 200 mg, po dosed as single dose; format: ADME, organism-based; conditions: in vivo
Blood [16] = experiment: AUC (0 to infinity) in healthy human whole blood assessed as radioactivity at 200 mg, po dosed as single dose; format: ADME, organism-based; design: dose 200 mg, route oral, time infinity; conditions: in vivo; outline: as §1
Plasma [17] = experiment: AUC (0 to infinity) in healthy human plasma assessed as radioactivity at 200 mg, po dosed as single dose; format: ADME, organism-based; design: dose 200 mg, time infinity, route oral; conditions: in vivo; outline: as §1
Homo sapiens [18] = experiment: Toxicity in healthy human assessed as incidence of adverse events at 200 mg, po dosed as single dose; format: organism-based; conditions: in vivo
Plasma [19] = experiment: Tmax in healthy human plasma assessed as radioactivity at 200 mg, po dosed as single dose; format: ADME, organism-based; conditions: in vivo; outline: as §1
[20] = AUC (0 to infinity) in healthy human at 200 mg, po dosed as single dose; format: ADME, organism-based; design: dose 200 mg, route oral, time infinity; conditions: plasma; outline: as §2
[21] = Half life in healthy human at 200 mg, po dosed as single dose; format: ADME, organism-based; conditions: in vivo; outline: as §2
[22] = Tmax in healthy human at 200 mg, po dosed as single dose; format: ADME, organism-based; conditions: in vivo; outline: as §2
[23] = Drug excretion in healthy human urine assessed as total radioactivity at 200 mg, po dosed as single dose; format: ADME, organism-based; conditions: in vivo; outline: as §4
Homo sapiens [24] = experiment: Cmax in healthy human assessed as total radioactivity at 200 mg, po dosed as single dose; format: ADME, organism-based; design: dose 200 mg, route oral; conditions: in vivo; outline: as §1
Homo sapiens [25] = experiment: Toxicity in healthy human assessed as effect on vital signs parameters at 200 mg, po dosed as single dose; format: organism-based; conditions: in vivo
Blood [26] = experiment: Cmax in healthy human whole blood assessed as radioactivity at 200 mg, po dosed as single dose; format: ADME, organism-based; design: dose 200 mg, route oral; conditions: in vivo; outline: as §1
[27] = Ratio of drug level in whole blood to plasma in healthy human at 200 mg, po dosed as single dose; format: ADME, organism-based; conditions: whole blood and plasma; outline: as §1
Blood [28] = experiment: Tmax in healthy human whole blood assessed as radioactivity at 200 mg, po dosed as single dose; format: ADME, organism-based; conditions: in vivo; outline: as §1
Plasma [29] = experiment: Half life in healthy human plasma assessed as radioactivity at 200 mg, po dosed as single dose; format: ADME, organism-based; conditions: in vivo; outline: as §1
Homo sapiens [30] = experiment: AUC (0 to infinity) in healthy human treated with [14C]almorexant at 200 mg, po dosed as single dose; format: ADME, organism-based, Plasma; design: dose 200 mg, route oral, time infinity; conditions: in vivo
Homo sapiens [31] = experiment: Cmax in healthy human treated with [14C]almorexant at 200 mg, po dosed as single dose; format: ADME, organism-based; design: dose 200 mg, route oral; conditions: in vivo
Homo sapiens [32] = experiment: Half life in healthy human treated with [14C]almorexant at 200 mg, po dosed as single dose; format: ADME, organism-based; conditions: in vivo; outline: as §2
Homo sapiens [33] = experiment: Tmax in healthy human treated with [14C]almorexant at 200 mg, po dosed as single dose; format: ADME, organism-based; conditions: in vivo; outline: as §2
Homo sapiens [34] = experiment: Drug level in healthy human treated with [14C]almorexant at 200 mg, po dosed as single dose relative to almorexant; format: ADME, organism-based; conditions: in vivo; outline: as §3
Homo sapiens [35] = experiment: Drug level in healthy human treated with [14C]almorexant at 200 mg, po dosed as single dose relative to total radioactivity; format: ADME, organism-based; conditions: in vivo; outline: as §3
Homo sapiens [36] = experiment: Tlast in healthy human treated with [14C]almorexant at 200 mg, po dosed as single dose; format: ADME, organism-based; conditions: in vivo; outline: as §3
Homo sapiens [37] = experiment: AUC (0 to t) in healthy human treated with [14C]almorexant at 200 mg, po dosed as single dose; format: ADME, organism-based, Plasma; conditions: in vivo; outline: as §3
Homo sapiens [38] = experiment: Volume of distribution in po dosed healthy human; format: ADME, organism-based; conditions: in vivo
[39] = Absolute bioavailability in po dosed healthy human; format: ADME, organism-based; conditions: in vivo
[40] = Clearance in po dosed healthy human; format: ADME, organism-based; conditions: in vivo
[41] = Terminal half life in po dosed healthy human; format: ADME, organism-based; conditions: in vivo, read-out: beta t1/2 (converted)
[42] = Tmax in po dosed healthy human receiving additional evening dose; format: ADME, organism-based; conditions: in vivo
[43] = Tmax in po dosed healthy human; format: ADME, organism-based; conditions: in vivo

SMILES: CNC(=O)[C@@H](c1ccccc1)[n+]1ccc2cc(O)c(OC)cc2c1CCc1ccc(C(F)(F)F)cc1
- Drug metabolism [1]: metabolite_detected

SMILES: CNC(=O)[C@@H](c1ccccc1)N1CCc2cc(O)c(O)cc2[C@@H]1CCc1ccc(C(F)(F)F)cc1
- Drug metabolism [1]: metabolite_detected

SMILES: CNC(=O)[C@@H](c1ccccc1)N1CCc2cc(OC)c(OC)cc2[14C@@H]1CCc1ccc(C(F)(F)F)cc1
- Activity (Homo sapiens [2]): Non-toxic
- Activity (Homo sapiens [3]): Non-toxic
- Cmax (Plasma [4]): 1060 ng.Eq/ml
- Activity (Homo sapiens [5]): Non-toxic
- AUC(0-t) (Homo sapiens [6]): 54100 ng.Eq.hr/ml
- t1/2 (Blood [7]): 39 h
- Cmax [8]: 0.113 µg/mL
- Drug metabolism (Plasma [9]): metabolite_detected
- Tlast (Homo sapiens [10]): 1.6 h
- Drug uptake (Homo sapiens [11]): 0.11%
- AUCt (Homo sapiens [12]): 61.2 ng.Eq.hr/ml
- Drug excretion [13]: 38.7%
- Tmax (Homo sapiens [14]): 1.6 h
- Drug metabolism [1]: metabolite_detected
- Tlast (Homo sapiens [15]): 300 h
- AUC (Blood [16]): 26321 ng.Eq.hr/ml
- AUC (Plasma [17]): 51547 ng.Eq.hr/ml
- Activity (Homo sapiens [18]): Non-toxic
- Tmax (Plasma [19]): 1 h
- AUC(0-inf) [20]: 0.262 µg·h/mL
- half-life [21]: 17.8 h
- Tmax [22]: 0.8 h
- Drug excretion [23]: 8.34%
- Cmax (Homo sapiens [24]): 1050 ng.Eq/ml
- Activity (Homo sapiens [25]): Non-toxic
- Cmax (Blood [26]): 678 ng.Eq/ml
- blood plasma ratio [27]: 0.51
- Tmax (Blood [28]): 1 h
- t1/2 (Plasma [29]): 78 h

SMILES: CNC(=O)[C@@H](c1ccccc1)N1CCc2cc(OC)c(O)cc2[C@@H]1CCc1ccc(C(F)(F)F)cc1
- Drug metabolism (Plasma [9]): metabolite_detected
- Drug metabolism [1]: metabolite_detected
- AUC (Homo sapiens [30]): 0.386 µg·h/mL
- Cmax (Homo sapiens [31]): 0.0614 µg/mL
- t1/2 (Homo sapiens [32]): 21.7 h
- Tmax (Homo sapiens [33]): 1 h

SMILES: CNC(=O)[C@@H](c1ccccc1)N1CCc2cc(O)c(OC)cc2[C@@H]1CCc1ccc(C(F)(F)F)cc1
- Drug metabolism (Plasma [9]): metabolite_detected
- Drug metabolism [1]: metabolite_detected
- AUC (Homo sapiens [30]): 0.16 µg·h/mL
- Cmax (Homo sapiens [31]): 0.0257 µg/mL
- t1/2 (Homo sapiens [32]): 22.1 h
- Tmax (Homo sapiens [33]): 0.8 h

SMILES: COc1cc2c(cc1OC)[C@H](CCc1ccc(C(F)(F)F)cc1)NC[C@H]2O (racemic)
- Drug uptake (Homo sapiens [34]): 28.1%
- Drug uptake (Homo sapiens [35]): 0.03%
- Tlast (Homo sapiens [36]): 1.6 h
- Tmax [22]: 1.6 h
- AUCt (Homo sapiens [37]): 17.2 ng.Eq.hr/ml

SMILES: CNC(=O)[C@@H](c1ccccc1)N1CCc2cc(OC)c(OC)cc2[C@@H]1CCc1ccc(C(F)(F)F)cc1 [ALMOREXANT]
- Vd (Homo sapiens [38]): 683 L
- bioavailability [39]: 11.4%
- CL/F [40]: 717 mL/min
- half-life [41]: 17.8 h
- Tmax [42]: 3 h
- Tmax [43]: 0.8 h
